{"source": "ChEMBL document CHEMBL5724801", "about": "“EUbOPEN Chemogenomics Library - Multiplex” (2024)", "system": "U2OS", "assay": "Multiplex assay against U2OS", "format": "toxicity, cell-based", "settings": "human", "outline": "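At seeding, live cells were stained with Hoechst33342, BioTracker Green Microtubule Cytoskeleton Dye, MitoTracker Red and Annexin V Alexa Fluor 680. After compound addition they were imaged on a CQ1 microscope at 37°C and 5% CO2, and CellPathfinder machine-learning gating sorted them into Hoechst high-intensity objects or normal cells, with normal cells further split into healthy, pyknosed or fragmented nuclei and pyknosed cells into mitotic or apoptotic. Tubulin, mitochondrial-mass and membrane-permeability phenotypes are given as per cents of cells with healthy nuclei.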", "key": {"[1]": {"settings": "12 h, 1 µM, compound concentration 1 uM"}, "[2]": {"settings": "12 h, 10 µM, compound concentration 10 uM"}, "[3]": {"settings": "24 h, 1 µM, compound concentration 1 uM"}, "[4]": {"settings": "24 h, 10 µM, compound concentration 10 uM"}, "[5]": {"settings": "48 h, 1 µM, compound concentration 1 uM"}, "[6]": {"settings": "48 h, 10 µM, compound concentration 10 uM"}}, "note": "“And” between values parts separate entries of the source, which are not always exact repeats. Equal entries are not always repeated."}
{"compound": "Cc1cccc(F)c1C(=O)Nc1cnc(-c2cc3c(cc2Cl)OC(F)(F)O3)cn1", "note": "[ZEGOCRACTIN]", "values": [{"measurement": "Population Apoptotic (%)", "setting": "[1]", "value": "54.76% and 21.05%"}, {"measurement": "Population Fragmented Nuclei (%)", "setting": "[1]", "value": "1.87% and 5.79%"}, {"measurement": "Population Healthy Nuclei (%)", "setting": "[1]", "value": "86.93% and 78.51%"}, {"measurement": "Population Hoechst High Intensity Objects (%)", "setting": "[1]", "value": 0, "unit": "%"}, {"measurement": "Population Membrane Permeable-Phenotype (%)", "setting": "[1]", "value": "0.61% and 6.32%"}, {"measurement": "Population Mitochondria Different-Phenotype (%)", "setting": "[1]", "value": "0% and 12.63%"}, {"measurement": "Population Mitotic Cells (%)", "setting": "[1]", "value": "45.24% and 78.95%"}, {"measurement": "Population Normal (%)", "setting": "[1]", "value": 100, "unit": "%"}, {"measurement": "Population Pyknosed Nuclei (%)", "setting": "[1]", "value": "11.2% and 15.7%"}, {"measurement": "Population Tubulin-Different-Phenotype (%)", "setting": "[1]", "value": "0.61% and 0%"}, {"measurement": "Population Apoptotic (%)", "setting": "[2]", "value": "37.66% and 30.95%"}, {"measurement": "Population Fragmented Nuclei (%)", "setting": "[2]", "value": "0.97% and 1.07%"}, {"measurement": "Population Healthy Nuclei (%)", "setting": "[2]", "value": "80.39% and 76.47%"}, {"measurement": "Population Hoechst High Intensity Objects (%)", "setting": "[2]", "value": "0.24% and 0%"}, {"measurement": "Population Membrane Permeable-Phenotype (%)", "setting": "[2]", "value": "0.6% and 8.39%"}, {"measurement": "Population Mitotic Cells (%)", "setting": "[2]", "value": "62.34% and 69.05%"}, {"measurement": "Population Normal (%)", "setting": "[2]", "value": "99.76% and 100%"}, {"measurement": "Population Pyknosed Nuclei (%)", "setting": "[2]", "value": "18.64% and 22.46%"}, {"measurement": "Population Tubulin-Different-Phenotype (%)", "setting": "[2]", "value": "3.01% and 4.9%"}, {"measurement": "Total Cell Count", "setting": "[2]", "value": "414 and 187"}, {"measurement": "Population Apoptotic (%)", "setting": "[3]", "value": "49.12% and 21.74%"}, {"measurement": "Population Fragmented Nuclei (%)", "setting": "[3]", "value": "2.5% and 3.68%"}, {"measurement": "Population Healthy Nuclei (%)", "setting": "[3]", "value": "86.54% and 82.21%"}, {"measurement": "Population Hoechst High Intensity Objects (%)", "setting": "[3]", "value": 0, "unit": "%"}, {"measurement": "Population Membrane Permeable-Phenotype (%)", "setting": "[3]", "value": "0.22% and 5.22%"}, {"measurement": "Population Mitochondria Different-Phenotype (%)", "setting": "[3]", "value": "0.22% and 7.46%"}, {"measurement": "Population Mitotic Cells (%)", "setting": "[3]", "value": "50.88% and 78.26%"}, {"measurement": "Population Normal (%)", "setting": "[3]", "value": 100, "unit": "%"}, {"measurement": "Population Pyknosed Nuclei (%)", "setting": "[3]", "value": "10.96% and 14.11%"}, {"measurement": "Population Tubulin-Different-Phenotype (%)", "setting": "[3]", "value": "0.89% and 0.75%"}, {"measurement": "Population Apoptotic (%)", "setting": "[4]", "value": "37.72% and 34.92%"}, {"measurement": "Population Fragmented Nuclei (%)", "setting": "[4]", "value": "3.21% and 2.36%"}, {"measurement": "Population Healthy Nuclei (%)", "setting": "[4]", "value": "75.24% and 67.92%"}, {"measurement": "Population Hoechst High Intensity Objects (%)", "setting": "[4]", "value": 0, "unit": "%"}, {"measurement": "Population Membrane Permeable-Phenotype (%)", "setting": "[4]", "value": "2.76% and 6.94%"}, {"measurement": "Population Mitotic Cells (%)", "setting": "[4]", "value": "62.28% and 65.08%"}, {"measurement": "Population Normal (%)", "setting": "[4]", "value": 100, "unit": "%"}, {"measurement": "Population Pyknosed Nuclei (%)", "setting": "[4]", "value": "21.55% and 29.72%"}, {"measurement": "Population Tubulin-Different-Phenotype (%)", "setting": "[4]", "value": "2.76% and 2.78%"}, {"measurement": "Total Cell Count", "setting": "[4]", "value": "529 and 212"}, {"measurement": "Population Apoptotic (%)", "setting": "[5]", "value": "35.96% and 56%"}, {"measurement": "Population Fragmented Nuclei (%)", "setting": "[5]", "value": "3.36% and 3.03%"}, {"measurement": "Population Healthy Nuclei (%)", "setting": "[5]", "value": "87.83% and 87.5%"}, {"measurement": "Population Hoechst High Intensity Objects (%)", "setting": "[5]", "value": 0, "unit": "%"}, {"measurement": "Population Membrane Permeable-Phenotype (%)", "setting": "[5]", "value": "1.69% and 2.6%"}, {"measurement": "Population Mitochondria Different-Phenotype (%)", "setting": "[5]", "value": "0.34% and 5.63%"}, {"measurement": "Population Mitotic Cells (%)", "setting": "[5]", "value": "64.04% and 44%"}, {"measurement": "Population Normal (%)", "setting": "[5]", "value": 100, "unit": "%"}, {"measurement": "Population Pyknosed Nuclei (%)", "setting": "[5]", "value": "8.8% and 9.47%"}, {"measurement": "Population Tubulin-Different-Phenotype (%)", "setting": "[5]", "value": "1.58% and 0.43%"}, {"measurement": "Population Apoptotic (%)", "setting": "[6]", "value": "51.14% and 60.82%"}, {"measurement": "Population Fragmented Nuclei (%)", "setting": "[6]", "value": "5.7% and 6.6%"}, {"measurement": "Population Healthy Nuclei (%)", "setting": "[6]", "value": "63.11% and 59.72%"}, {"measurement": "Population Hoechst High Intensity Objects (%)", "setting": "[6]", "value": "0.14% and 0%"}, {"measurement": "Population Membrane Permeable-Phenotype (%)", "setting": "[6]", "value": "2.48% and 8.72%"}, {"measurement": "Population Mitotic Cells (%)", "setting": "[6]", "value": "48.86% and 39.18%"}, {"measurement": "Population Normal (%)", "setting": "[6]", "value": "99.86% and 100%"}, {"measurement": "Population Pyknosed Nuclei (%)", "setting": "[6]", "value": "31.2% and 33.68%"}, {"measurement": "Population Tubulin-Different-Phenotype (%)", "setting": "[6]", "value": "4.97% and 4.65%"}, {"measurement": "Total Cell Count", "setting": "[6]", "value": "703 and 288"}]}
{"compound": "CC(=O)O[C@H]1C(=O)[C@@]2(C)[C@H]([C@H](OC(=O)c3ccccc3)[C@]3(O)C[C@H](OC(=O)[C@H](O)[C@@H](NC(=O)c4ccccc4)c4ccccc4)C(C)=C1C3(C)C)[C@]1(OC(C)=O)CO[C@@H]1C[C@@H]2O", "note": "[PACLITAXEL]", "values": [{"measurement": "Population Apoptotic (%)", "setting": "[2]", "value": "64% and 71%"}, {"measurement": "Population Fragmented Nuclei (%)", "setting": "[2]", "value": "28% and 16%"}, {"measurement": "Population Healthy Nuclei (%)", "setting": "[2]", "value": "46% and 60%"}, {"measurement": "Population Hoechst High Intensity Objects (%)", "setting": "[2]", "value": "8% and 3%"}, {"measurement": "Population Membrane Permeable-Phenotype (%)", "setting": "[2]", "value": "23% and 10%"}, {"measurement": "Population Mitochondria Different-Phenotype (%)", "setting": "[2]", "value": "25% and 30%"}, {"measurement": "Population Mitotic Cells (%)", "setting": "[2]", "value": "35% and 28%"}, {"measurement": "Population Normal (%)", "setting": "[2]", "value": "91% and 96%"}, {"measurement": "Population Pyknosed Nuclei (%)", "setting": "[2]", "value": "24% and 23%"}, {"measurement": "Population Tubulin-Different-Phenotype (%)", "setting": "[2]", "value": "16% and 14%"}, {"measurement": "Total Cell Count", "setting": "[2]", "value": "200 and 94"}, {"measurement": "Population Apoptotic (%)", "setting": "[4]", "value": "69% and 58%"}, {"measurement": "Population Fragmented Nuclei (%)", "setting": "[4]", "value": "33% and 25%"}, {"measurement": "Population Healthy Nuclei (%)", "setting": "[4]", "value": "36% and 48%"}, {"measurement": "Population Hoechst High Intensity Objects (%)", "setting": "[4]", "value": 4, "unit": "%"}, {"measurement": "Population Membrane Permeable-Phenotype (%)", "setting": "[4]", "value": "21% and 15%"}, {"measurement": "Population Mitochondria Different-Phenotype (%)", "setting": "[4]", "value": "44% and 34%"}, {"measurement": "Population Mitotic Cells (%)", "setting": "[4]", "value": "30% and 41%"}, {"measurement": "Population Normal (%)", "setting": "[4]", "value": 95, "unit": "%"}, {"measurement": "Population Pyknosed Nuclei (%)", "setting": "[4]", "value": "29% and 26%"}, {"measurement": "Population Tubulin-Different-Phenotype (%)", "setting": "[4]", "value": "13% and 18%"}, {"measurement": "Total Cell Count", "setting": "[4]", "value": "198 and 95"}, {"measurement": "Population Apoptotic (%)", "setting": "[6]", "value": "76% and 70%"}, {"measurement": "Population Fragmented Nuclei (%)", "setting": "[6]", "value": "35% and 27%"}, {"measurement": "Population Healthy Nuclei (%)", "setting": "[6]", "value": "30% and 31%"}, {"measurement": "Population Hoechst High Intensity Objects (%)", "setting": "[6]", "value": "12% and 8%"}, {"measurement": "Population Membrane Permeable-Phenotype (%)", "setting": "[6]", "value": "27% and 14%"}, {"measurement": "Population Mitochondria Different-Phenotype (%)", "setting": "[6]", "value": "29% and 50%"}, {"measurement": "Population Mitotic Cells (%)", "setting": "[6]", "value": "23% and 29%"}, {"measurement": "Population Normal (%)", "setting": "[6]", "value": "87% and 91%"}, {"measurement": "Population Pyknosed Nuclei (%)", "setting": "[6]", "value": "33% and 41%"}, {"measurement": "Population Tubulin-Different-Phenotype (%)", "setting": "[6]", "value": "16% and 25%"}, {"measurement": "Total Cell Count", "setting": "[6]", "value": "203 and 98"}]}
